Results on 17 compounds are retold here after ChEMBL document CHEMBL4152378, “Discovery of a Branched Peptide That Recognizes the Rev Response Element (RRE) RNA and Blocks HIV-1 Replication” (J Med Chem, 2018).

Residues, ends and D or L forms follow the SMILES beside them. *: point of attachment. X1 = N[C@@H](CCCCNC(=O)c1cnccn1)C(=O)N[C@@H](CCCCNC(=O)c1cnccn1)C(=O)N[C@@H](CCCCNC(=O)c1cnccn1)C(=O)*; Pyrazinecarbonyl = O=C(c1cnccn1)*

The nature of test [1]: Binding affinity to HIV1 rev response element 2B RNA by 2-AP based displacement assay. Further details: species or system Human immunodeficiency virus 1. In short, it runs like this:
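2-AP-labeled RRE IIB (0.1 μM) refolded at 95 °C 3 min, snap-cooled; titrated with peptide 0–20 μM in 10 mM potassium phosphate, 100 mM KCl, 1 mM MgCl2, 20 mM NaCl, pH 7.0; excitation 310 nm, emission decrease at 372 nm; Kd from Hill fit; at least duplicate, SD. Competition lines include 10-fold excess unlabeled RNA/DNA competitor.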

Test [2] concerns Human immunodeficiency virus 1. Kind of test: Binding affinity to HIV1 RRE RNA in HEK293T cells transfected with HIV1 CMV driven GagPol-RRE plasmid assessed as reduction in Rev-RRE dependent nuclear export by measuring intracellular p24 levels at 70 uM after 48 hrs by ELISA relative to control. In kind it is cell-based. In short, it runs like this:
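HEK 293T cells transfected with Rev and CMV-driven GagPol-RRE plasmids plus luciferase control; peptides added 5 h after transfection at 70 μM; cells lysed ~48 h post-transfection and intracellular p24 quantified by ELISA as percent inhibition.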

In test [1], `N=C(N)N[C@@H]1C[C@H](C(=O)N[C@@H](CCCCNC(=O)c2cnccn2)C(=O)N2C[C@H](N)C[C@@H]2C(=O)N[C@@H](Cc2ccc(O)cc2)C(N)=O)N(C(=O)[C@H](CCCCNC(=O)[C@H]2C[C@@H](N)CN2C(=O)[C@H]2C[C@@H](N)CN2C(=O)[C@H]2C[C@@H](NC(=N)N)CN2)NC(=O)[C@H]2C[C@@H](N)CN2C(=O)[C@H]2C[C@@H](N)CN2C(=O)[C@H]2C[C@@H](NC(=N)N)CN2)C1` yielded a Kd of 1320 nM.

As for `N=C(N)N[C@@H]1C[C@H](C(=O)N2C[C@H](NC(=N)N)C[C@@H]2C(=O)N[C@@H](CCCCNC(=O)c2cnccn2)C(=O)N[C@@H](Cc2ccc(O)cc2)C(N)=O)N(C(=O)[C@H](CCCCNC(=O)[C@H](CCCCNC(=O)c2cnccn2)NC(=O)[C@H]2C[C@@H](N)CN2C(=O)CN(CCN)C(=O)Cn2cnc3c(=O)[nH]c(N)nc32)NC(=O)[C@H](CCCCNC(=O)c2cnccn2)NC(=O)[C@H]2C[C@@H](N)CN2C(=O)CN(CCN)C(=O)Cn2cnc3c(=O)[nH]c(N)nc32)C1`, in test [1], the Kd worked out at 1640 nM. In addition, the inhibition in test [2] was above 50%.

Consider `N=C(N)N[C@H]1CN[C@@H](C(=O)N2C[C@H](N)C[C@@H]2C(=O)N2C[C@H](N)C[C@@H]2C(=O)NCCCC[C@H](NC(=O)[C@H]2C[C@@H](N)CN2C(=O)[C@H]2C[C@@H](N)CN2C(=O)[C@H]2C[C@@H](NC(=N)N)CN2)C(=O)N[C@@H](CCCCNC(=O)c2cnccn2)C(=O)NCCN(CC(=O)N2C[C@H](N)C[C@@H]2C(=O)N[C@@H](Cc2ccc(O)cc2)C(N)=O)C(=O)Cn2cnc3c(=O)[nH]c(N)nc32)C1`, for which, in test [1], the Kd was determined as 1020 nM.

Turning to `N=C(N)N[C@@H]1C[C@H](C(=O)NCCCC[C@H](NC(=O)[C@H]2C[C@@H](NC(=N)N)CN2C(=O)[C@H]2C[C@@H](N)CN2C(=O)[C@H]2C[C@@H](NC(=N)N)CN2)C(=O)N2C[C@H](N)C[C@@H]2C(=O)N2C[C@H](N)C[C@@H]2C(=O)N[C@@H](CCCCNC(=O)c2ccc(B3OC(=O)c4cc(O)ccc4O3)cc2)C(=O)N[C@@H](Cc2ccc(O)cc2)C(N)=O)N(C(=O)[C@H]2C[C@@H](N)CN2C(=O)[C@H]2C[C@@H](NC(=N)N)CN2)C1`, the Kd in test [1] was 2570 nM. In addition, the inhibition in test [2] was above 50%. `NC(=O)[C@H](Cc1ccc(O)cc1)NC(=O)[C@H]1C[C@@H](N)CN1C(=O)CN(CCNC(=O)[C@H](CCCCNC(=O)c1cnccn1)NC(=O)[C@H](CCCCNC(=O)[C@H](Cc1cccc2ccccc12)NC(=O)[C@H](CCCCNC(=O)c1ccc(B(O)O)cc1)NC(=O)[C@H]1C[C@@H](N)CN1)NC(=O)[C@H](Cc1cccc2ccccc12)NC(=O)[C@H](CCCCNC(=O)c1ccc(B(O)O)cc1)NC(=O)[C@H]1C[C@@H](N)CN1)C(=O)Cn1cnc2c(=O)[nH]c(N)nc21`: in test [1], the Kd was 3180 nM. In turn, `N=C(N)N[C@@H]1C[C@H](C(=O)N[C@@H](Cc2ccc(O)cc2)C(N)=O)N(C(=O)[C@H](CCCCNC(=O)c2cnccn2)NC(=O)[C@H](Cc2cccc3ccccc23)NC(=O)[C@H](CCCCNC(=O)[C@H](CCCCNC(=O)c2ccc(B(O)O)cc2)NC(=O)[C@H]2C[C@@H](N)CN2C(=O)[C@H]2C[C@@H](NC(=N)N)CN2)NC(=O)[C@H](CCCCNC(=O)c2ccc(B(O)O)cc2)NC(=O)[C@H]2C[C@@H](N)CN2C(=O)[C@H]2C[C@@H](NC(=N)N)CN2)C1` gave a dissociation constant (Kd) in test [1] of 1500 nM. In test [2], the inhibition is above 50%. `N=C(N)N[C@H]1CN[C@@H](C(=O)N[C@@H](CCCCNC(=O)c2ccc(B3OC(=O)c4cc(O)ccc4O3)cc2)C(=O)N[C@@H](CCCCNC(=O)c2ccc(B3OC(=O)c4cc(O)ccc4O3)cc2)C(=O)NCCCC[C@H](NC(=O)[C@H](CCCCNC(=O)c2ccc(B3OC(=O)c4cc(O)ccc4O3)cc2)NC(=O)[C@H](CCCCNC(=O)c2ccc(B3OC(=O)c4cc(O)ccc4O3)cc2)NC(=O)[C@H]2C[C@@H](NC(=N)N)CN2)C(=O)N[C@@H](CCCCNC(=O)c2ccc(B3OC(=O)c4cc(O)ccc4O3)cc2)C(=O)N[C@@H](CCCCNC(=O)c2cnccn2)C(=O)N[C@@H](Cc2cccc3ccccc23)C(=O)N[C@@H](Cc2ccc(O)cc2)C(N)=O)C1` returned a Kd in test [1] above 10000 nM. For the compound `N=C(N)N[C@H]1CN[C@@H](C(=O)N2C[C@H](N)C[C@@H]2C(=O)N2C[C@H](N)C[C@@H]2C(=O)NCCCC[C@H](NC(=O)[C@H]2C[C@@H](N)CN2C(=O)[C@H]2C[C@@H](N)CN2C(=O)[C@H]2C[C@@H](NC(=N)N)CN2)C(=O)NCCN(CC(=O)NCCN(CC(=O)N2C[C@H](N)C[C@@H]2C(=O)N[C@@H](Cc2ccc(O)cc2)C(N)=O)C(=O)Cn2cnc3c(=O)[nH]c(N)nc32)C(=O)Cn2cnc3c(=O)[nH]c(N)nc32)C1`, in test [1], the Kd turned out to be 1760 nM. `N=C(N)N[C@@H]1C[C@H](C(=O)N2C[C@H](NC(=N)N)C[C@@H]2C(=O)N[C@@H](CCCCNC(=O)c2cnccn2)C(=O)N[C@@H](Cc2ccc(O)cc2)C(N)=O)N(C(=O)[C@H](CCCCNC(=O)[C@H](CCCCNC(=O)c2cnccn2)NC(=O)[C@H]2C[C@@H](N)CN2C(=O)[C@H]2C[C@@H](NC(=N)N)CN2)NC(=O)[C@H](CCCCNC(=O)c2cnccn2)NC(=O)[C@H]2C[C@@H](N)CN2C(=O)[C@H]2C[C@@H](NC(=N)N)CN2)C1`: in test [1], the Kd was determined as 1300 nM. Turning to `N=C(N)N[C@H]1CN[C@@H](C(=O)N2C[C@H](N)C[C@@H]2C(=O)NCCN(CC(=O)NCCCC[C@H](NC(=O)CN(CCNC(=O)[C@H]2C[C@@H](N)CN2C(=O)[C@H]2C[C@@H](NC(=N)N)CN2)C(=O)Cn2cnc3c(=O)[nH]c(N)nc32)C(=O)NCCN(CC(=O)N[C@@H](CCCCNC(=O)c2ccc(B3OC(=O)c4cc(O)ccc4O3)cc2)C(=O)N[C@@H](CCCCNC(=O)c2cnccn2)C(=O)N[C@@H](Cc2ccc(O)cc2)C(N)=O)C(=O)Cn2cnc3c(=O)[nH]c(N)nc32)C(=O)Cn2cnc3c(=O)[nH]c(N)nc32)C1`, in test [1], binding was put at a Kd of 1180 nM. On the same count and under the same terms, the same measure for `N=C(N)N[C@@H]1C[C@H](C(=O)N[C@@H](Cc2ccc(O)cc2)C(N)=O)N(C(=O)[C@H](Cc2cccc3ccccc23)NC(=O)[C@H](CCCCNC(=O)c2cnccn2)NC(=O)[C@H](CCCCNC(=O)[C@H](Cc2cccc3ccccc23)NC(=O)[C@H](CCCCNC(=O)c2ccc(B3OC(=O)c4cc(O)ccc4O3)cc2)NC(=O)[C@H]2C[C@@H](NC(=N)N)CN2)NC(=O)[C@H](Cc2cccc3ccccc23)NC(=O)[C@H](CCCCNC(=O)c2ccc(B3OC(=O)c4cc(O)ccc4O3)cc2)NC(=O)[C@H]2C[C@@H](NC(=N)N)CN2)C1`: 4960 nM; for `N=C(N)N[C@H]1CN[C@@H](C(=O)N2C[C@H](N)C[C@@H]2C(=O)N2C[C@H](N)C[C@@H]2C(=O)NCCCC[C@H](NC(=O)[C@H]2C[C@@H](N)CN2C(=O)[C@H]2C[C@@H](N)CN2C(=O)[C@H]2C[C@@H](NC(=N)N)CN2)C(=O)N[C@@H](CCCCNC(=O)c2cnccn2)C(=O)N[C@@H](Cc2cccc3ccccc23)C(=O)N2C[C@H](N)C[C@@H]2C(=O)N[C@@H](Cc2ccc(O)cc2)C(N)=O)C1`: 2980 nM. Same read-out and setting: the same measure for `N=C(N)N[C@@H]1C[C@H](C(=O)N2C[C@H](N)C[C@@H]2C(=O)N[C@@H](Cc2ccc(O)cc2)C(N)=O)N(C(=O)[C@H]2C[C@@H](N)CN2C(=O)[C@H](CCCCNC(=O)[C@H]2C[C@@H](N)CN2C(=O)[C@H]2C[C@@H](NC(=N)N)CN2C(=O)[C@H]2C[C@@H](N)CN2)NC(=O)[C@H]2C[C@@H](N)CN2C(=O)[C@H]2C[C@@H](NC(=N)N)CN2C(=O)[C@H]2C[C@@H](N)CN2)C1`: 720 nM. Still for that read-out and setting: the same measure for `N=C(N)N[C@H]1CN[C@@H](C(=O)N2C[C@H](N)C[C@@H]2C(=O)N[C@@H](Cc2cccc3ccccc23)C(=O)NCCCC[C@H](NC(=O)[C@H](Cc2cccc3ccccc23)NC(=O)[C@H]2C[C@@H](N)CN2C(=O)[C@H]2C[C@@H](NC(=N)N)CN2)C(=O)NCCN(CC(=O)NCCN(CC(=O)N[C@@H](Cc2cccc3ccccc23)C(=O)N[C@@H](Cc2ccc(O)cc2)C(N)=O)C(=O)Cn2cnc3c(=O)[nH]c(N)nc32)C(=O)Cn2cnc3c(=O)[nH]c(N)nc32)C1`: 660 nM. `N=C(N)N[C@@H]1C[C@H](C(=O)N2C[C@H](N)C[C@@H]2C(=O)N[C@@H](Cc2ccc(O)cc2)C(N)=O)N(C(=O)CN(CCNC(=O)[C@H](CCCCNC(=O)[C@H]2C[C@@H](NC(=N)N)CN2C(=O)[C@H]2C[C@@H](N)CN2C(=O)[C@@H](N)CCCCNC(=O)c2cnccn2)NC(=O)[C@H]2C[C@@H](NC(=N)N)CN2C(=O)[C@H]2C[C@@H](N)CN2C(=O)[C@@H](N)CCCCNC(=O)c2cnccn2)C(=O)Cn2cnc3c(=O)[nH]c(N)nc32)C1` gave a Kd in test [1] of 1110 nM. In turn, `N=C(N)N[C@@H]1C[C@H](C(=O)N[C@@H](Cc2ccc(O)cc2)C(N)=O)N(C(=O)[C@H](CCCCNC(=O)c2ccc(B(O)O)cc2)NC(=O)[C@H](CCCCNC(=O)c2ccc(B(O)O)cc2)NC(=O)[C@H](CCCCNC(=O)[C@H]2C[C@@H](N)CN2C(=O)[C@H]2C[C@@H](N)CN2C(=O)[C@H]2C[C@@H](NC(=N)N)CN2)NC(=O)[C@H]2C[C@@H](N)CN2C(=O)[C@H]2C[C@@H](N)CN2C(=O)[C@H]2C[C@@H](NC(=N)N)CN2)C1` returned a Kd in test [1] of 4460 nM. On to `NC(=O)[C@H](Cc1ccc(O)cc1)NC(=O)[C@H](CCCCNC(=O)c1cnccn1)NC(=O)[C@H](CCCCNC(=O)c1cnccn1)NC(=O)[C@H](CCCCNC(=O)c1cnccn1)NC(=O)[C@H](CCCCNC(=O)[C@H](CCCCNC(=O)c1cnccn1)NC(=O)[C@H](CCCCNC(=O)c1cnccn1)NC(=O)[C@@H](N)CCCCNC(=O)c1cnccn1)NC(=O)[C@H](CCCCNC(=O)c1cnccn1)NC(=O)[C@H](CCCCNC(=O)c1cnccn1)NC(=O)[C@@H](N)CCCCNC(=O)c1cnccn1` (H-K(Pyrazinecarbonyl)K(Pyrazinecarbonyl)K(Pyrazinecarbonyl)K(X1)K(Pyrazinecarbonyl)K(Pyrazinecarbonyl)K(Pyrazinecarbonyl)Y-NH2), for which the Kd in test [1] is above 10000 nM.

Usually Kd stands for the free concentration of one partner at which half of the binding sites on the other are occupied at equilibrium, for simple one-to-one binding. One may read the inhibition as the relative decrease from the control value, in per cent.
